According to ChEMBL document CHEMBL3272018, “Synthesis of aziridinylallylaminophosphine oxides and sulfides as potential adjuvant cancer chemotherapeutic agents” (J Med Chem, 1976):
Calls of active or inactive are those of the source. The rule behind the calls is not given here.

Legend:
[1] = test system: Rattus norvegicus; test: Toxicity in rat allografted with rat Walker 256 cells intramuscularly assessed as change in body weight at 0.3 mg/kg, qd administered for 5 days; type: organism-based; design: dose 0.3 mg/kg, route intramuscular; details: in vivo, im, 120 h
How it was run: (§1)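 Walker 256 carcinoma solid-tumour system in rats (parent line, or the line resistant to cytoxan). Dosing was one injection per day for 5 days. Toxicity was taken as the average net body-weight change of the treated group minus the average net weight change of the untreated tumour-bearing controls, in grams.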

[2] = test system: W256; test: Antitumor activity against rat Walker 256 cells intramuscularly allografted in rat assessed as survival rate at 0.3 mg/kg, qd administered for 5 days; type: functional, organism-based; design: dose 0.3 mg/kg
How it was run: (§2)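 Rats bearing Walker 256 carcinoma as a solid tumor; lines 1-8 use a cytoxan-resistant Walker 256 subline. Dosed once daily for 5 days. Treated (T) and untreated control (C) groups are compared, and the response is given as T/C percentage, reflecting increase in survival time. Host weight change is the average weight change of the test group minus that of the controls, in grams.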

[3] = test system: W256; test: Antitumor activity against rat Walker 256 cells intramuscularly allografted in rat assessed as tumor growth at 0.3 mg/kg, qd administered for 5 days (reference value: 9.2 g); type: functional; details: route intramuscular
How it was run: (§3)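 Dosed once daily for 5 days. Response is tumor progression in treated (T) versus untreated control (C) animals, expressed as T/C percentage. Host weight change is reported as the average net weight change of the test group minus that of the controls, in grams.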

[4] = Toxicity in rat allografted with rat Walker 256 cells intramuscularly; type: organism-based
[5] = test system: Musca domestica; test: Toxicity in male house fly assessed as lowest dose required to cause complete sterility administered in sugar; type: organism-based; details: in vivo, po
[6] = test system: Musca domestica; test: Toxicity in male house fly assessed as lowest dose required to cause complete sterility administered in food; type: organism-based; details: in vivo, po
[7] = Antitumor activity against rat Lewis-Lymphoma 8 cells allografted in Lewis-Wistar rat assessed as tumor regression at 20 mg/kg, ip administered for 2 weeks measured for 9 to 10 months relative to control; type: functional; details: route intraperitoneal
[8] = test system: W256; test: Antitumor activity against rat Walker 256 cells intramuscularly allografted in rat assessed as survival rate at 0.4 mg/kg, qd administered for 5 days; type: functional, organism-based; design: dose 0.4 mg/kg; how it was run: as §2
[9] = test system: L1210; test: In vivo antitumor activity against mouse L1210 cells in prognostic scoring system assessed as survival rate at 2.5 mg/kg, qd administered for 15 days; type: functional, organism-based; design: dose 2.5 mg/kg
How it was run: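 L1210 leukaemia in mice, run as an ascites tumour system. Injections were once daily for 9 or 15 days, or as a single dose. Response is the increase in survival time, given as T/C %, treated over untreated controls; a larger value means more activity. Weight change is the treated-group mean minus the control-group mean, in grams.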

[10] = test system: Rattus norvegicus; test: Toxicity in rat allografted with rat Walker 256 cells intramuscularly assessed as change in body weight at 0.4 mg/kg, qd administered for 5 days; type: organism-based; design: dose 0.4 mg/kg, route intramuscular; details: in vivo, im, 120 h; how it was run: as §1
[11] = test system: W256; test: Antitumor activity against rat Walker 256 cells intramuscularly allografted in rat assessed as tumor growth inhibition at 0.4 mg/kg, qd administered for 5 days relative to control; type: functional; details: W256, im, 120 h, route intramuscular, read-out: TGI; how it was run: as §3
[12] = test system: W256; test: Antitumor activity against rat Walker 256 cells intramuscularly allografted in rat assessed as tumor growth inhibition; type: functional; details: W256, im; how it was run: as §3
[13] = Therapeutic index, ratio of LD50 for rat allografted with rat Walker 256 cells to ED10 for antitumor activity against rat Walker 256 cells intramuscularly allografted in rat; type: cell-based; details: read-out: TI
How it was run: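 Therapeutic index is LD50/ED10 in the Walker 256 solid tumour system. ED10 is the dose giving a 10% tumour weight reduction, with values extrapolated from dose-response data.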

Row | Structure (SMILES) | Activity [1] | Activity [2] | Activity [3] | LD50 [4] | Activity [5] | Activity [6] | Activity [7] | Activity [8] | Activity [9] | Activity [10] | inhibition in vivo at 0.4 mg/kg [11] | ED10 [12] | selectivity ratio [13]
1 | C=CCN(CC=C)P(=S)(N1CC1)N1CC1 | 0 g | Active | 9.5 g | 2 mg/kg | 0.05% | 0.05% |  |  |  |  |  |  | 
2 | C=CCN(CC=C)C(CN1CC1)C(N)=O (stereo unspecified) |  |  |  |  |  |  | 100% |  |  |  |  |  | 
3 | C=CCN(CC=C)P(=S)(N1CC1)N1CC1C (stereo unspecified) |  |  |  | 4 mg/kg | 0.5% | 0.25% |  | Active | Active | -4 g | 77% | 0.4 mg/kg | 10
